Assay results taken from ChEMBL document CHEMBL2440012, “Design, synthesis and anticonvulsant properties of new N-Mannich bases derived from 3-phenylpyrrolidine-2,5-diones” (Bioorg Med Chem, 2013).
Active and inactive are the calls of the source. The calls are words filed in the database; no cut-off is given here.

What was measured:
Mus musculus [1] = experiment: Anticonvulsant activity against 6 Hz psychomotor seizure in ip dosed albino CF1 mouse assessed as time to peak effect by minimal clonic seizure test; format: functional
Mus musculus [2] = experiment: Neurotoxicity in ip dosed albino CF1 mouse assessed as time to peak effect by rotorod test; format: toxicity, organism-based; conditions: in vivo
[3] = Neurotoxicity in ip dosed albino CF1 mouse by rotorod test; format: toxicity, organism-based; conditions: in vivo
Mus musculus [4] = experiment: Anticonvulsant activity in albino CF1 mouse assessed as assessed as protection against 6 Hz psychomotor seizure at 100 mg/kg, ip after 0.5 hr by minimal clonic seizure test; format: functional; conditions: route intraperitoneal
In short: (§1)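 Male CF-1 mice, groups of four, dosed ip in 0.5% methylcellulose/water suspension, then challenged by 6-Hz corneal stimulation at 32 mA (0.2 ms pulses, 3 s, constant current) at 0.25, 0.5, 1, 2 or 4 h; count of mice out of four protected from stunned posture/clonic seizure.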

Rattus norvegicus [5] = experiment: Anticonvulsant activity in albino Sprague-Dawley rat assessed as protection against maximal electroshock-induced seizures at 30 mg/kg, po measured after 2 hrs; format: functional
In short: (§2)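 Male Sprague-Dawley rats, four per group, dosed p.o. at 30 mg/kg in 0.5% methylcellulose/water suspension; MES test at 0.25, 0.5, 1, 2 and 4 h, motor impairment examined in parallel; number of rats out of four protected.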

Mus musculus [6] = experiment: Anticonvulsant activity in albino CF1 mouse assessed as protection against subcutaneous pentylenetetrazole-induced convulsion at 300 mg/kg, ip measured after 0.5 hrs; format: functional, organism-based; set-up: dose 300 mg/kg
In short: (§3)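 Male CF-1 mice given ip suspension in 0.5% methylcellulose/water at 30, 100 and 300 mg/kg; MES, scPTZ (pentylenetetrazole 85 mg/kg sc, CD97 dose for clonic seizures ≥5 s) and rotarod (inability to hold balance 1 min in each of three trials) assessed at 0.5 and 4 h; value is minimum dose active in half or more animals.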

Mus musculus [7] = experiment: Anticonvulsant activity in albino CF1 mouse assessed as protection against maximal electroshock-induced seizures at 300 mg/kg, ip measured after 4 hrs; format: functional, organism-based; set-up: dose 300 mg/kg; in short: as §3
Rattus norvegicus [8] = experiment: Anticonvulsant activity in albino Sprague-Dawley rat assessed as protection against maximal electroshock-induced seizures at 30 mg/kg, po measured after 0.5 hr; format: functional; in short: as §2
Rattus norvegicus [9] = experiment: Anticonvulsant activity in albino Sprague-Dawley rat assessed as protection against maximal electroshock-induced seizures at 30 mg/kg, po measured after 1 hr; format: functional; in short: as §2
Mus musculus [10] = experiment: Anticonvulsant activity in albino CF1 mouse assessed as assessed as protection against 6 Hz psychomotor seizure at 100 mg/kg, ip after 4 hrs by minimal clonic seizure test; format: functional; conditions: route intraperitoneal; in short: as §1
Mus musculus [11] = experiment: Anticonvulsant activity in albino CF1 mouse assessed as assessed as protection against 6 Hz psychomotor seizure at 100 mg/kg, ip after 2 hrs by minimal clonic seizure test; format: functional; conditions: route intraperitoneal; in short: as §1
Mus musculus [12] = experiment: Anticonvulsant activity in albino CF1 mouse assessed as protection against subcutaneous pentylenetetrazole-induced convulsion at 300 mg/kg, ip measured after 4 hrs; format: functional, organism-based; set-up: dose 300 mg/kg; in short: as §3
Rattus norvegicus [13] = experiment: Anticonvulsant activity in albino Sprague-Dawley rat assessed as protection against maximal electroshock-induced seizures at 30 mg/kg, po measured after 0.25 hr; format: functional; in short: as §2
Mus musculus [14] = experiment: Anticonvulsant activity in albino CF1 mouse assessed as assessed as protection against 6 Hz psychomotor seizure at 100 mg/kg, ip after 0.25 hr by minimal clonic seizure test; format: functional; conditions: route intraperitoneal; in short: as §1
Mus musculus [15] = experiment: Anticonvulsant activity in albino CF1 mouse assessed as protection against maximal electroshock-induced seizures at 300 mg/kg, ip measured after 0.5 hr; format: functional, organism-based; set-up: dose 300 mg/kg; in short: as §3
Rattus norvegicus [16] = experiment: Anticonvulsant activity in albino Sprague-Dawley rat assessed as protection against maximal electroshock-induced seizures at 30 mg/kg, po measured after 4 hrs; format: functional; in short: as §2
Mus musculus [17] = experiment: Anticonvulsant activity in albino CF1 mouse assessed as assessed as protection against 6 Hz psychomotor seizure at 100 mg/kg, ip after 1 hr by minimal clonic seizure test; format: functional; conditions: route intraperitoneal; in short: as §1
Mus musculus [18] = experiment: Neurotoxicity in albino CF1 mouse assessed as minimum motor impairment at 300 mg/kg, ip measured after 4 hrs by rotorod test; format: toxicity, organism-based; set-up: dose 300 mg/kg, route intraperitoneal; conditions: in vivo; in short: as §3
Mus musculus [19] = experiment: Neurotoxicity in albino CF1 mouse assessed as minimum motor impairment at 300 mg/kg, ip measured after 0.5 hr by rotorod test; format: toxicity, organism-based; set-up: dose 300 mg/kg, route intraperitoneal; conditions: in vivo; in short: as §3
Mus musculus [20] = experiment: Anticonvulsant activity against 6 Hz psychomotor seizure in ip dosed albino CF1 mouse by minimal clonic seizure test; format: functional
Mus musculus [21] = experiment: Anticonvulsant activity in ip dosed albino CF1 mouse assessed as protection against maximal electroshock-induced seizures in half or more animals measured after 0.5 hr; format: functional; conditions: read-out: MED; in short: as §3
Mus musculus [22] = experiment: Anticonvulsant activity in ip dosed albino CF1 mouse assessed as protection against maximal electroshock-induced seizures in half or more animals measured after 4 hrs; format: functional; conditions: read-out: MED; in short: as §3
Mus musculus [23] = experiment: Toxicity in albino CF1 mouse assessed as diarrhea at 300 mg/kg, ip measured after 4 hrs by rotorod test; format: organism-based; set-up: dose 300 mg/kg, route intraperitoneal; conditions: in vivo
Rattus norvegicus [24] = experiment: Neurotoxicity in po dosed albino Sprague-Dawley rat assessed as time to peak effect by rotorod test; format: toxicity, organism-based; conditions: in vivo
Mus musculus [25] = experiment: Anticonvulsant activity in ip dosed albino CF1 mouse assessed as protection against subcutaneous pentylenetetrazole-induced convulsion in half or more animals measured after 4 hrs; format: functional; conditions: albino CF1, 4 h, read-out: MED; in short: as §3
Mus musculus [26] = experiment: Anticonvulsant activity in ip dosed albino CF1 mouse assessed as protection against subcutaneous pentylenetetrazole-induced convulsion in half or more animals measured after 0.5 hr; format: functional; conditions: albino CF1, 0.5 h, read-out: MED; in short: as §3
Rattus norvegicus [27] = experiment: Anticonvulsant activity against […] subcutaneous pentylenetetrazole-induced convulsion in po dosed albino Sprague-Dawley rat assessed as time to peak effect; format: functional
Rattus norvegicus [28] = experiment: Anticonvulsant activity in po dosed albino Sprague-Dawley rat assessed as protection against maximal electroshock-induced seizures; format: functional
Rattus norvegicus [29] = experiment: Anticonvulsant activity against maximal electroshock-induced seizures in po dosed albino Sprague-Dawley rat assessed as time to peak effect; format: functional
Rattus norvegicus [30] = experiment: Protection index, ratio of TD50 for neurotoxicity in po dosed albino Sprague-Dawley rat by rotorod test to ED50 for anticonvulsant activity in po dosed albino Sprague-Dawley rat by scPTZ test; format: functional
In short: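 Male Sprague-Dawley rats, compound suspended in 0.5% methylcellulose/water and given orally; tested at the time of peak effect. scPTZ: 70 mg/kg pentylenetetrazole sc; the end-point is clonic seizures lasting at least 5 s. Rotarod: motor impairment is failure to keep balance for 1 min in each of three trials. Groups of at least eight rats received several doses until at least three points fell within 10–90% effect. ED50, TD50 and 95% confidence intervals were derived by regression; PI = TD50/ED50.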

[31] = Neurotoxicity in po dosed albino Sprague-Dawley rat assessed as minimum motor impairment by rotorod test; format: toxicity, organism-based; conditions: in vivo
Rattus norvegicus [32] = experiment: Protection index, ratio of TD50 for neurotoxicity in po dosed albino Sprague-Dawley rat by rotorod test to ED50 for anticonvulsant activity in po dosed albino Sprague-Dawley rat by MES test; format: functional
Mus musculus [33] = experiment: Neurotoxicity in ip dosed albino CF1 mouse assessed as minimum motor impairment in half or more animals measured after 0.5 hrs by rotorod test; format: toxicity, organism-based; conditions: in vivo; in short: as §3
Rattus norvegicus [34] = experiment: Anticonvulsant activity in po dosed albino Sprague-Dawley rat assessed as protection against subcutaneous pentylenetetrazole-induced convulsion; format: functional
Mus musculus [35] = experiment: Neurotoxicity in ip dosed albino CF1 mouse assessed as minimum motor impairment in half or more animals measured after 4 hrs by rotorod test; format: toxicity, organism-based; conditions: in vivo; in short: as §3

Structure (SMILES)	Activity (Rattus norvegicus [5])	Activity (Mus musculus [6])	Activity (Rattus norvegicus [8])	Activity (Rattus norvegicus [9])	Activity (Mus musculus [12])	Activity (Rattus norvegicus [13])	Activity (Mus musculus [15])	Activity (Rattus norvegicus [16])	Activity (Mus musculus [18])	Activity (Mus musculus [19])	minimal effective dose (Mus musculus [22])	Time (Rattus norvegicus [24])	Time (Rattus norvegicus [27])	Time (Rattus norvegicus [29])	also measured
CC[C@@H](C(N)=O)N1CCCC1=O															Time (Mus musculus [1]): 1 h; Time (Mus musculus [2]): 1 h; TD50 [3]: > 500 mg/kg
O=C1CC(c2ccccc2)C(=O)N1CN1CCN(c2ncccn2)CC1 (racemic)	inactive	inactive	inactive	inactive	inactive	inactive	inactive	inactive	Non-toxic	Non-toxic					Activity (Mus musculus [4]): 50%; Activity (Mus musculus [7]): inactive; Time (Mus musculus [1]): 1 h; Activity (Mus musculus [10]): 0%; Activity (Mus musculus [11]): 50%; Activity (Mus musculus [14]): 75%; Time (Mus musculus [2]): 1 h; Activity (Mus musculus [17]): 50%; ED50 (Mus musculus [20]): 103 mg/kg
O=C1CC(c2ccccc2)C(=O)N1CN1CCC(Cc2ccccc2)CC1 (racemic)		inactive			inactive				Non-toxic	Non-toxic	300 mg/kg				Activity (Mus musculus [4]): 0%; minimal effective dose (Mus musculus [21]): 100 mg/kg; Activity (Mus musculus [10]): 0%; Activity (Mus musculus [11]): 25%; Activity (Mus musculus [14]): 0%; Activity (Mus musculus [17]): 25%
O=C1CC(c2ccccc2Cl)C(=O)N1CN1CCN(c2ncccn2)CC1 (racemic)	inactive	inactive	inactive	inactive	inactive	inactive	inactive	inactive		Non-toxic	100 mg/kg				MED (Mus musculus [23]): 300 mg/kg
CCC1(C)CC(=O)NC1=O (configuration not stated) [ETHOSUXIMIDE]							inactive		Non-toxic	Non-toxic		1 h	1 h	1 h	Activity (Mus musculus [7]): inactive; minimal effective dose (Mus musculus [25]): 300 mg/kg; minimal effective dose (Mus musculus [26]): 100 mg/kg; ED50 (Rattus norvegicus [28]): > 500 mg/kg; Ratio TD50/ED50 (Rattus norvegicus [30]): >2.99; TD50 [31]: > 500 mg/kg
O=C1NC(=O)C(c2ccccc2)(c2ccccc2)N1 [PHENYTOIN]	75%	inactive	100%	75%	inactive	25%		75%			30 mg/kg	1 h	1 h	1 h	minimal effective dose (Mus musculus [21]): 30 mg/kg; Ratio TD50/ED50 (Rattus norvegicus [32]): >3.6; MED (Mus musculus [33]): 100 mg/kg; ED50 (Rattus norvegicus [34]): > 500 mg/kg; TD50 [31]: > 100 mg/kg; MED (Mus musculus [35]): 100 mg/kg
CCCC(CCC)C(=O)O [VALPROIC ACID]												1 h	1 h	1 h	ED50 (Rattus norvegicus [34]): 646 mg/kg
